According to paper PMC9279635 (Acta Pharmaceutica Sinica. B, 2021):

Assays:
EPH-A2 = EPH-A2 (Homo sapiens, UniProt P29317); test: Kinase selectivity test, EPH-A2; format: biochemical; conditions: 10 nmol/L
ALK = ALK (Homo sapiens, UniProt Q9UM73); test: Kinase selectivity test, ALK; format: biochemical; conditions: 1 μmol/L
ABL = ABL (Homo sapiens, UniProt P00519); test: Kinase selectivity test, ABL; format: biochemical; conditions: 10 nmol/L
KDR = KDR (Homo sapiens, UniProt P35968); test: ELISA kinase assay, KDR; format: biochemical; conditions: 10 nmol/L
c-Src = c-Src (Homo sapiens, UniProt P12931); test: Kinase selectivity test, c-Src; format: biochemical; conditions: 10 nmol/L
c-Src, sequence (P12931 whole entry): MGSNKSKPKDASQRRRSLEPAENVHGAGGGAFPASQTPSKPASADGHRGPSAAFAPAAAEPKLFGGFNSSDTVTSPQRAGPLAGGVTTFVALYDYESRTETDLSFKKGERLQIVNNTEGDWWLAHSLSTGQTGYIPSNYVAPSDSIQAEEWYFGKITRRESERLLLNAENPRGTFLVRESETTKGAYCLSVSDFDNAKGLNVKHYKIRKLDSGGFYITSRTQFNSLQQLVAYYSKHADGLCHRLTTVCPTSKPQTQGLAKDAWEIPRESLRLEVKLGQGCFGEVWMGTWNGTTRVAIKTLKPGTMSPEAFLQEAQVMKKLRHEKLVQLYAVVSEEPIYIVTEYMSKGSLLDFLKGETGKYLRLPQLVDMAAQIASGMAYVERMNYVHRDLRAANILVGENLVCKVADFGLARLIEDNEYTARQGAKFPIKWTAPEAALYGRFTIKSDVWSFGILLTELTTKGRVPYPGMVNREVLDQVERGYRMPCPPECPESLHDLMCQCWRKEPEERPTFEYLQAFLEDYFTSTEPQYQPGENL

PDGFR = test: Kinase selectivity test, PDGFR; format: biochemical; conditions: 10 nmol/L
VEGFR-1 = VEGFR-1 (Homo sapiens, UniProt P17948); test: Kinase selectivity test, VEGFR-1; format: biochemical; conditions: 10 nmol/L
AXL = molecular target: T1, AXL (Homo sapiens, UniProt P30530); test: Kinase selectivity test, AXL; format: biochemical; conditions: 10 nmol/L
T1 sequence (P30530 26-894): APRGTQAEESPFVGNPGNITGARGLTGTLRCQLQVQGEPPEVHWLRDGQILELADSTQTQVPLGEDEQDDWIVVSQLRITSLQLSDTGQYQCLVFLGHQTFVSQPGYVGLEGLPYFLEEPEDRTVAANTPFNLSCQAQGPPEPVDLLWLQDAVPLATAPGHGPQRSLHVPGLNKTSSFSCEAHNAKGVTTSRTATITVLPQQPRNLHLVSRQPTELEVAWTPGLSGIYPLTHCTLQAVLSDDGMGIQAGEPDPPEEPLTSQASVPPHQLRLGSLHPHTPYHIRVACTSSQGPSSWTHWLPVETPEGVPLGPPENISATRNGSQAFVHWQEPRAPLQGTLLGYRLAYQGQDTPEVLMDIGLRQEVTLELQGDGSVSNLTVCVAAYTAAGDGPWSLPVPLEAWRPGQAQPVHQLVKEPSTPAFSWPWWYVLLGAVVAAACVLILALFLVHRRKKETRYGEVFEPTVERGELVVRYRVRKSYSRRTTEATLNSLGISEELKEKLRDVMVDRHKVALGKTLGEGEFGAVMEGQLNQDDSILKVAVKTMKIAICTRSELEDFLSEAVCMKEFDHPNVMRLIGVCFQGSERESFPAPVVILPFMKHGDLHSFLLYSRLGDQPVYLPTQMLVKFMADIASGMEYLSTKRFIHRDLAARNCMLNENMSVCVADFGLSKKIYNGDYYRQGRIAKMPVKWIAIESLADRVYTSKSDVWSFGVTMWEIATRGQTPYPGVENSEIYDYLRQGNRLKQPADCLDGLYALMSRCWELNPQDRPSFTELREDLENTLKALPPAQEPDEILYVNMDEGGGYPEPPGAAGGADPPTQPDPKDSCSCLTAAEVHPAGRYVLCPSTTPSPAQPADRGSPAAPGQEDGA

DDR1 = DDR1 (Homo sapiens, UniProt Q08345); test: ELISA kinase assay, DDR1; format: biochemical
DDR1, sequence (Q08345 19-913): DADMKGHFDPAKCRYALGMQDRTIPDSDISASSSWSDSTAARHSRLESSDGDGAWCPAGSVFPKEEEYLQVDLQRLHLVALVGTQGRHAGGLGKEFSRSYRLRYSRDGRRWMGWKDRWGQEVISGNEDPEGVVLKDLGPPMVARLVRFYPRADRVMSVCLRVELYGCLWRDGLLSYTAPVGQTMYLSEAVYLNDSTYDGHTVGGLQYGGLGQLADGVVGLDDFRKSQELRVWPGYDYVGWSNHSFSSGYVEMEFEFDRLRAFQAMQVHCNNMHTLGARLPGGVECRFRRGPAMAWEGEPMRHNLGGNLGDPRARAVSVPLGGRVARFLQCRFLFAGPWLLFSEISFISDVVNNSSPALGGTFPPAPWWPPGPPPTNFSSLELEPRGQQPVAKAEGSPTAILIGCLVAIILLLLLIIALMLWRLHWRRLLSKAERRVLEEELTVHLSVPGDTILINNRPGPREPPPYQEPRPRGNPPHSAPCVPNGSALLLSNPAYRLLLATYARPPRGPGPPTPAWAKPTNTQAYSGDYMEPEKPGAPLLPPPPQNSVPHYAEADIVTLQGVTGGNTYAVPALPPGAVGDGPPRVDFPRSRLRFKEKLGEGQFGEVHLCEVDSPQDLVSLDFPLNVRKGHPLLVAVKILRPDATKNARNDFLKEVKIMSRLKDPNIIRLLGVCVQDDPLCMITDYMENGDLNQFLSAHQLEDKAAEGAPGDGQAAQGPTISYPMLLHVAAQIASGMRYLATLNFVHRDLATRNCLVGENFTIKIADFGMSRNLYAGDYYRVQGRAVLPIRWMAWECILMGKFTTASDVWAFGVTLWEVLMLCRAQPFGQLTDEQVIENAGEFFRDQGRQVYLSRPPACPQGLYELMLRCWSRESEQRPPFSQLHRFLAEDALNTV

ErbB4 = ErbB4 (Homo sapiens, UniProt Q15303); test: Kinase selectivity test, ErbB4; format: biochemical; conditions: 10 nmol/L
RET = RET (Homo sapiens, UniProt P07949); test: ELISA kinase assay, RET; format: biochemical
RET, sequence (P07949 29-1114): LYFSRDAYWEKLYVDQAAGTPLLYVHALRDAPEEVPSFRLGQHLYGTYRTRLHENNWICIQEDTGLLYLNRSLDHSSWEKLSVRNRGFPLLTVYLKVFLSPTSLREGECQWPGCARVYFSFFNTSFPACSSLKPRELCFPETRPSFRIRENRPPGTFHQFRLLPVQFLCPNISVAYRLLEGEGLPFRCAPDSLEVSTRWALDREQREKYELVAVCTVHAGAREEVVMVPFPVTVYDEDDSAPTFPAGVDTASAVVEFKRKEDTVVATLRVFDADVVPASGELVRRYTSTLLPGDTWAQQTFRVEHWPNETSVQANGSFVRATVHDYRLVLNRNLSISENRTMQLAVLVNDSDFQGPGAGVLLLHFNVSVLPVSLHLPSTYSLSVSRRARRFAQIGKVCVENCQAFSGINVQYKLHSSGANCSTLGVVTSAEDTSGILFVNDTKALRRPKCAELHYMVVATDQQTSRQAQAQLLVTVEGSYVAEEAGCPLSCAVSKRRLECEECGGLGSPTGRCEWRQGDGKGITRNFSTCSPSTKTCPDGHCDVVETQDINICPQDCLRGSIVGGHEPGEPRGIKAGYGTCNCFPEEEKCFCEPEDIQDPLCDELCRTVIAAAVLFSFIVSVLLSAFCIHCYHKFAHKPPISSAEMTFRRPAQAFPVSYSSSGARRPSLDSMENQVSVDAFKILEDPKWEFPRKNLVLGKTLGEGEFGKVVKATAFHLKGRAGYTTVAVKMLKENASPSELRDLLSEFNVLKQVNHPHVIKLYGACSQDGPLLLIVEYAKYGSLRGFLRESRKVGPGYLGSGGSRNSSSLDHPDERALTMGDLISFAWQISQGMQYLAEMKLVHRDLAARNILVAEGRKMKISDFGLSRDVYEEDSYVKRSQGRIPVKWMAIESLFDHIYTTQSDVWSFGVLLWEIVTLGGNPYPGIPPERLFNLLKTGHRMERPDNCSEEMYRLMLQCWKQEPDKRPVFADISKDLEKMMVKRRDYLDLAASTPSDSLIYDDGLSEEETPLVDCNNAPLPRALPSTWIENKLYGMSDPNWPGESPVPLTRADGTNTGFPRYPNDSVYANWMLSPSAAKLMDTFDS

[1] = tested on: DDR2 phosphorylation in MRC-5; test: DDR2 phosphorylation in TGF-β stimulated MRC-5; format: cell-based; conditions: 1 μmol/L, MRC-5, 24 h TGF-β stimulation
Outline: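 Confluent MRC-5 fibroblasts are stimulated with TGF-β (5 ng/mL) and treated with a range of test compound concentrations for 24 h. Western blots are probed for phospho-DDR2, fibronectin, α-SMA, with GAPDH as loading control.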

Flt-3 = molecular target: T2, Flt-3 (Homo sapiens, UniProt P36888); test: ELISA kinase assay, Flt-3; format: biochemical; conditions: read-out: Flt-3 inhibition@100 nmol/L
T2 sequence (P36888 27-993): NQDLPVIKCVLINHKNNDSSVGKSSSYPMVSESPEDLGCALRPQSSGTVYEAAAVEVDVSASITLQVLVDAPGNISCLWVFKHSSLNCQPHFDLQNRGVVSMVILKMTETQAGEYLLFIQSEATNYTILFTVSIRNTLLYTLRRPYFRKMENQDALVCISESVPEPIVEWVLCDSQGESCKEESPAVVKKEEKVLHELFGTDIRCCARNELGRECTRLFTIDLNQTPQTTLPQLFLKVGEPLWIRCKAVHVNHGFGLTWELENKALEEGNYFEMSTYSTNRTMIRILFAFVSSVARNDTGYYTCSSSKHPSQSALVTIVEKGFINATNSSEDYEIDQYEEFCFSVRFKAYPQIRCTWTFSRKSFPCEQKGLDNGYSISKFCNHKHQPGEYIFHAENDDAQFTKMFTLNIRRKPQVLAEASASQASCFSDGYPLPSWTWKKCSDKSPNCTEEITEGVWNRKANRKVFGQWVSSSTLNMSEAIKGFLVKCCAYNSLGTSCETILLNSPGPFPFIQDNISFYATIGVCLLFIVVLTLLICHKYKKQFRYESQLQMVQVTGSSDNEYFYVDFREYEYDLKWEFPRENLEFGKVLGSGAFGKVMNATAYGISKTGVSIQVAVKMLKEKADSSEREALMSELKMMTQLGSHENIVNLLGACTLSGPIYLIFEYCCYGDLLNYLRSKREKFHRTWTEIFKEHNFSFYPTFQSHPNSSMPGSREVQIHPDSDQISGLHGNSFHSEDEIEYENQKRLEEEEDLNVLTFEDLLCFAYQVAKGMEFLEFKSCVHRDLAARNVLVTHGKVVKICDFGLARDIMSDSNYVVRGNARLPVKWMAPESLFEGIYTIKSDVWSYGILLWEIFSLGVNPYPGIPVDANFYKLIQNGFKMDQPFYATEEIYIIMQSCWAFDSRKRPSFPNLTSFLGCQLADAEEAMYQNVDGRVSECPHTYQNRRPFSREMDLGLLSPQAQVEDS

FGFR-1 = FGFR-1 (Homo sapiens, UniProt P11362); test: Kinase selectivity test, FGFR-1; format: biochemical; conditions: 10 nmol/L
FGFR-1, sequence (P11362 22-822): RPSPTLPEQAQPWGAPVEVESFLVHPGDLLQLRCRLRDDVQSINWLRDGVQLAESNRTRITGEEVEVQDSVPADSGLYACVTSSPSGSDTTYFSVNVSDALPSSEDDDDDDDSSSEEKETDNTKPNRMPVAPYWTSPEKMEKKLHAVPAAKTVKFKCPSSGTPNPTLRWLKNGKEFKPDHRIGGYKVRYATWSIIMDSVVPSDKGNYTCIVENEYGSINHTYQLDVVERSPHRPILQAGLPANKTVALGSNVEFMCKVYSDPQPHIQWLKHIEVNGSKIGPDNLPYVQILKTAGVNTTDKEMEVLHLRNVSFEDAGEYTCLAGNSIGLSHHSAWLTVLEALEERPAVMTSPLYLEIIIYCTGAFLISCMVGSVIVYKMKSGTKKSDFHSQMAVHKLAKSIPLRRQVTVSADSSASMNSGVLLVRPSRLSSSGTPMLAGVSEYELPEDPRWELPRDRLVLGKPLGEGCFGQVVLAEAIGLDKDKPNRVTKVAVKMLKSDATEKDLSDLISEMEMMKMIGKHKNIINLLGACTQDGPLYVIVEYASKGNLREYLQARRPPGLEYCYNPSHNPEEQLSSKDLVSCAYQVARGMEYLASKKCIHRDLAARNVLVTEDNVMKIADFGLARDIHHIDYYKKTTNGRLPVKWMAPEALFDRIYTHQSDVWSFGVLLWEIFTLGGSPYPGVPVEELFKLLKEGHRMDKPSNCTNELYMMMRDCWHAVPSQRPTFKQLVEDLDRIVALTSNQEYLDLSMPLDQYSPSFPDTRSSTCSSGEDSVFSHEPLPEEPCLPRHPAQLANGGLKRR

ABL, sequence (P00519 whole entry): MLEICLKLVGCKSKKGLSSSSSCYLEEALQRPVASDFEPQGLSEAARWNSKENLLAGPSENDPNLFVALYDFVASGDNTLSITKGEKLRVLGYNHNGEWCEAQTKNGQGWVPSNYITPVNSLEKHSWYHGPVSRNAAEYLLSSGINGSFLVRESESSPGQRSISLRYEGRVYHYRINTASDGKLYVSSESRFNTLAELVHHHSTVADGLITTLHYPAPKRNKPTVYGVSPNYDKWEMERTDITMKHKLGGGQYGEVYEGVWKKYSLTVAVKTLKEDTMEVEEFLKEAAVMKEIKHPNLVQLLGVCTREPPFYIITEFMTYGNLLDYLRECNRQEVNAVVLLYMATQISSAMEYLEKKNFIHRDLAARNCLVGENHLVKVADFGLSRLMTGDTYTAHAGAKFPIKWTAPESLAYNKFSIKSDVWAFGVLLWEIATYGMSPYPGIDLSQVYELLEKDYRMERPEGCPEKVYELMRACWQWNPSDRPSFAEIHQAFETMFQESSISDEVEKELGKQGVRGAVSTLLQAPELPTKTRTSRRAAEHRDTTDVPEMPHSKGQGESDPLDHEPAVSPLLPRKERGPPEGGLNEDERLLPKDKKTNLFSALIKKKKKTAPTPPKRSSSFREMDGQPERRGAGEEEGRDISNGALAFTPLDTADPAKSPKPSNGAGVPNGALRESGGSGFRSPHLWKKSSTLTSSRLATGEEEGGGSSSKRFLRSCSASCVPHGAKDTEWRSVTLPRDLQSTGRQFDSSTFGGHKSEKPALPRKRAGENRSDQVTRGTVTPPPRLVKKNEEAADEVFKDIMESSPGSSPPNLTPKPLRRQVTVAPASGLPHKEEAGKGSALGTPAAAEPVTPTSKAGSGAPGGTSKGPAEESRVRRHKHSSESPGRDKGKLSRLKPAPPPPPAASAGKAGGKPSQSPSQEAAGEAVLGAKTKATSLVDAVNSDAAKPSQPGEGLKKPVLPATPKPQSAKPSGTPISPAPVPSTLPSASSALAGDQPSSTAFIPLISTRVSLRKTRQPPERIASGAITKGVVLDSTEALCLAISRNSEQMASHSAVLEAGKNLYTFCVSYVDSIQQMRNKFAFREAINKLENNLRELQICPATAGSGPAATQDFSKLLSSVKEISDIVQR

EPH-A2 inhibition ratio (EPH-A2): over 50%
inhibition ratio on ALK (ALK): 18.5%
ABL inhibition ratio (ABL): over 50%
KDR inhibition ratio (KDR): over 50%
c-Src inhibition ratio (c-Src): over 50%
PDGFR inhibition ratio (PDGFR): over 50%
VEGFR-1 inhibition ratio (VEGFR-1): over 50%
AXL inhibition ratio (AXL): over 50%
IC50 (DDR1): 8.13 nM
ErbB4 inhibition ratio (ErbB4): over 50%
inhibition at 0.01 µM (RET; read-out: RET inhibition @10 nmol/L): > 50%
inhibition at 0.1 µM (RET; read-out: RET inhibition @100 nmol/L): 97.2%
inhibition at 0.1 µM (Flt-3): 80.3%
FGFR-1 inhibition ratio (FGFR-1): over 50%
Compound: Cc1ccc(C(=O)Nc2cccc(C(F)(F)F)c2)cc1-c1ccc2nc(Nc3cnn(C)c3)ncc2c1 [Compound 22, 4-Methyl-3-(2-((1-methyl-1H-pyrazol-4-yl)amino)quinazolin-6-yl)-N-(3-(trifluoromethyl)phenyl)benzamide]
inhibition of DDR2 phosphorylation [1]: high inhibitory activity
